Source: PubChem BioAssay (Sanford-Burnham Center for Chemical Genomics)
APJ antag: blocks the human apelin receptor APJ | 0.32% of 330,000 active | P35414 | AID 2521 | CHO-K1 APJ beta-arrestin complementation, luminescence | inhibition, % at 20 µM;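 active = inhibition above about 40% at 20 µM, limit read from the data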;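 also: cells challenged with 10 nM apelin-13 agonist together with compound; plate controls were apelin-13 plus DMSO wells for no effect and DMSO wells lacking apelin-13 for full effect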
Target sequence (P35414 whole entry, looked up): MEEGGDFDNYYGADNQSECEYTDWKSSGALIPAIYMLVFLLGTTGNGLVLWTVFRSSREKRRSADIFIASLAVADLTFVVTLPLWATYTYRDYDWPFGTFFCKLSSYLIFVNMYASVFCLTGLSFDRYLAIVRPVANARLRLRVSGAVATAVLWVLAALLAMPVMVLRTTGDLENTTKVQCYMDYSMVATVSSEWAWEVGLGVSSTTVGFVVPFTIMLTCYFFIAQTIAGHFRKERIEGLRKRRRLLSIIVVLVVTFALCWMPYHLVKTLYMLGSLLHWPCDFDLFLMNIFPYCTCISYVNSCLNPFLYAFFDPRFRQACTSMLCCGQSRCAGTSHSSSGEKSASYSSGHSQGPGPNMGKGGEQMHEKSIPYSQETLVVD
CXCR6 inh: CXCR6 (human) receptor inhibition | 0.36% of 360,000 active | CHO-K1 PathHunter CXCR6 beta-arrestin, luminescence | inhibition, % at 20 µM | AID 602244 | O00574; in the data active = inhibition above about 34%, passing the limit was not always enough;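 also: antagonist mode with CXCL16 agonist at 10 nM final; 0% = 10 nM CXCL16 with DMSO and 100% = unstimulated wells without agonist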
APJ agonist: agonists of human APJ apelin receptor | CHO-K1 APJ PathHunter beta-arrestin, luminescence; 0% DMSO wells, 100% apelin | activation, % at 20 µM | 0.11% of 330,000 active | AID 2520 | P35414;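 active = activation more than six SD over the plate average, tested at 20 µM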;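 also: 0% = DMSO alone and 100% = apelin-13 at 10 nM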
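Material: CHO-K1 APJ beta-arrestin complementation cell line; Input: cell density 1000 per well; Incubation: compound stimulation 90 min at 25 °C, detection 60 min; Signal: luminescence from split beta-galactosidase complementation, Galacton Star/Emerald II substrate; Controls: DMSO-only wells as negative, 10 nM Apelin-13 as positive control.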
CCR6 antagonist: blocks CCL20-driven beta-arrestin recruitment at human CCR6. P51684. CHO-K1 CCR6 PathHunter beta-arrestin, luminescence, CCL20-stimulated. inhibition, % at 20 µM. 0.49% of 340,000 active. AID 493098;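 active = compounds whose inhibition of the agonist-driven luminescence signal at 20 µM reaches about 50%, limit read from the data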;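 also: cells stimulated with CCL20 at 14 nM final; plate controls were DMSO with CCL20 for no effect and DMSO without agonist for full effect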
EBI2 antag: antagonists of human EBI2 receptor. EBI2 beta-arrestin recruitment, luminescence, 7a,25-OHC stimulated. 0.81% of 360,000 active. P32249. inhibition, % at 5 µM; in the data active = inhibition above about 38%;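 also: enzyme fragment complementation signal reports receptor beta-arrestin coupling in cells; 0% = agonist plus DMSO wells and 100% = wells without agonist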
APJ antag conf: confirmation of human APJ apelin receptor antagonists; APJ beta-arrestin recruitment, luminescence, antagonist mode; AID 2766; inhibition, % at 20 µM; 66% of 950 active; shares compounds with APJ antag; in the data active = inhibition above about 50%
Active calls of the source: *; · = not tested or not shown. Only some compounds are listed: those with a hit (about 1.5% of all), similar ones and a draw of the others.

SMILES	APJ antag	CXCR6 inh	APJ agonist	CCR6 antagonist	EBI2 antag	APJ antag conf
COC(=O)c1cc(N=Nc2sc(N)nc2C)cc(C(=O)OC)c1	45*	8	-4	28	11	27
COc1ccc(/C=C/C(=O)NC(=S)NNC(=O)c2c(-c3ccccc3)noc2C)cc1	43*	32	-7	3	17	92*
CC(C)C(NC(=O)C1CCCCC1)C(=O)NCCc1ccccc1 (stereo not given)	41*	28	-6	31	9	43
CN1CCN(C(=O)c2cc3cc(F)ccc3[nH]2)CC1	7	-2	0	8	12	·
CC1=C(C(=O)OCC2CCCO2)C(c2ccccc2OC(C)C)C2=C(CC(c3ccco3)CC2=O)N1 (stereo not given)	12	13	-6	-2	-2	·
COc1ccc(-c2[nH]n(-c3ccc([N+](=O)[O-])cc3)c(=O)c2C=NCc2ccc(F)cc2)cc1	-18	-4	-3	8	14	·
Cc1cc(C)nc(NNS(=O)(=O)c2ccc(Cl)cc2)n1	75*	26	-17	53*	7	113*
CN(C)CCN(Cc1ccco1)C(=O)c1cc2c(Cl)nc3ccccc3c2s1	41*	3	-3	31	4	69*
N#Cc1c(SCC(N)=O)nsc1SCc1ccc(Cl)cc1	-5	-7	0	5	2	·
Cc1cc(C)cc(C(=O)NCC(=O)N2CCN(C(c3ccccc3)c3ccccc3)CC2)c1	-4	9	-2	2	-5	·
Cc1cc2ccccn2c1C(=O)c1ccc(N/N=C/c2ccc(C(=O)O)cc2)c([N+](=O)[O-])c1	·	33	·	42	-2	·
COc1cc(NC(=O)Nc2nc(C(N)CCc3ccccc3)cs2)cc(OC)c1OC (stereo not given)	·	-6	·	·	0	·
C=CCN1C(=O)/C(=N/n2cnnc2)c2ccccc21	9	6	-3	21	-8	·
COc1ccccc1NC(=O)/C(C#N)=C/c1c(C)nn(-c2ccc(F)cc2)c1Cl	-9	-1	4	-2	43	·
S=C1NCCc2ccccc2C1c1ccccc1Cl (stereo not given)	44*	35	-11	52*	9	87*
Cc1ccc(C)c(S(=O)(=O)Nc2ccc(O)c(C(=O)O)c2)c1	48*	4	0	-3	-5	36
O=C(N/N=C/c1ccc(O)c(O)c1)c1cccc(S(=O)(=O)N2CCCCC2)c1	1	0	-1	2	0	·
O=C(COc1ccccc1)OCC(=O)c1ccc(S(=O)(=O)N2CCCCC2)cc1	85*	42*	-7	68*	14	116*
CCN(CC)c1nc(C)c(C(=S)Nc2cc([N+](=O)[O-])ccc2Cl)s1	40*	42*	-11	57*	16	100*
O=C(CNc1ccc(Br)cc1)c1ccccc1	94*	45*	-14	81*	31	104*
O=S(=O)(c1ccc(F)c(F)c1)N1CCCCCCC1	·	2	·	·	-5	·
O=C(NNC(=S)Nc1ccccc1)NNC(=S)Nc1ccccc1	44*	28	-11	56*	14	88*
CCOC(=O)c1nnc2c(Br)c(-c3ccccc3)nn2c1C	44*	28	-13	38	15	15
CCOc1cc(/C=C2\C(=O)ON=C2c2ccccc2)cc(Br)c1O	46*	29	-7	42	-15	74*
COc1cc(S(=O)(=O)N2CCCCC2)ccc1NC(=O)c1ccccc1Cl	9	2	1	23	6	·
SMILES	APJ antag	CXCR6 inh	APJ agonist	CCR6 antagonist	EBI2 antag	APJ antag conf
COc1ccc(C)cc1NC(=O)COC(=O)C1CC1	41*	-2	7	5	-1	13
CCCCN(CCCC)C(=S)N/N=C/c1c(C)[nH]n(-c2ccccc2)c1=O	75*	98*	-14	113*	49*	126*
Cc1cccc2c1N(CCCOc1ccccc1)C(=O)C2=O	44*	0	-5	39	11	76*
N/C(Cc1cccc2ccccc12)=N\OC(=O)c1ccccc1F	-110	-11	28	-5	-10	·
COc1cc(/C=C2\SC(=S)N(N3CCOCC3)C2=O)ccc1O	51*	40*	-6	33	21	70*
COc1cccc(NC(=O)CSc2nnc(-c3cc(C)[nH]n3)n2N)c1	42*	-9	-2	5	10	1
CC(C)OCCOc1ccc2oc(-c3ccco3)cc(=O)c2c1	-2	3	-2	2	-2	·
OC(c1ccc(F)cc1)c1ncc(-c2ccc3ccccc3c2)[nH]1 (stereo not given)	·	-20	·	·	1	·
COc1cc(OC)cc(C(=O)NC(=S)Nc2cc3oc4ccccc4c3cc2OC)c1	10	15	-5	25	17	·
CCCCNC(=O)C1(C)CCN1C(=O)c1cc(C)n(C(C)(C)C)n1 (stereo not given)	·	-3	·	·	-3	·
Cc1ccc(NC(=S)NNC(=S)Nc2cccc(C(F)(F)F)c2)cc1	-6	12	0	27	28	·
Cc1cc(C)c(C)c(/C=C(/C#N)C(N)=S)c1C	42*	13	-8	29	6	36
Cc1ccc2nc(C)cc(C(=O)OCC(=O)c3ccc(Cl)c([N+](=O)[O-])c3)c2c1	86*	59*	-22	102*	21	126*
C=CCn1c(-c2cccc3ccccc23)n[nH]c1=S	43*	4	-2	-18	13	15
CCOC(=O)c1c(C)nc2sc(C(=O)Nc3ccc(C(C)=O)cc3)c(N)c2c1-c1ccc(OC)cc1	51*	0	-10	4	7	17
O=C(CCCC(=O)Nc1cccc(Br)c1)N/N=C/c1cc([N+](=O)[O-])ccc1O	49*	38	-20	43	14	71*
O=S1(=O)Nc2c(ccc3cccnc23)-c2ccccc21	53*	42*	-11	61*	37	43
CC1(C(=O)NS(=O)(=O)Cc2cccc(Cl)c2)CCN1C(=O)C1CCCCC1 (stereo not given)	·	-2	·	·	1	·
Cc1ccc(C(=O)CNc2ccccc2)cc1	44*	47*	-15	83*	7	110*
C=CCOc1cccc(/C=C/c2nc3ccccc3c(=O)[nH]2)c1	14	7	-5	5	-6	·
O=S(=O)(c1ccc(Oc2ccc(F)c(Cl)c2)nc1)N1CCOCC1	17	-3	7	7	6	·
CCCCCCCCCCCCCCCC[N+](C)(C)CCN(Cc1ccc(OC)cc1)c1ncccn1	51*	5	-14	65*	-5	42
